From PubChem
Xi reactivation: activators of inactive X chromosome reactivation, primary screen, imaging, XiGFP fibroblasts, GFP high-content imaging, set 2; activation, % at 7.58 µM; AID 743238, 2013; hit rate 0.055% among 360,000; XiGFP mouse fibroblasts, % GFP-positive cells imaging, 3 d; cells co-treated with 5-aza-dC sensitizer; scaled so ellipticine positive control = 100%;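 active means mean normalized replicate activation at least 10% and every replicate at or above 10%; inconclusive means only one of the two criteria met; inactive means mean below 10% and not all replicates reach 10%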
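System: XiGFP fibroblasts, SV40-immortalized. Medium: DMEM plus 5-aza-dC sensitizer. Doses: single point. Timing: 3 d treatment, 15 min room-temperature fixation. Control set: ellipticine 6 µM.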
TWEAK-Fn14 inh: inhibitors of TWEAK-Fn14 signaling, primary screen, luciferase reporter cells, uHTS | inhibition, % at 10 µM | TWEAK-stimulated Fn14 reporter cells, luciferase luminescence, 8 h | hit rate 2% among 360,000; in the data active means inhibition above about 50%
LGR2 inh: inhibitors of bursicon-induced LGR2 CRE-luciferase signal, primary screen, cell-based, HEK293, CRE-luciferase reporter, bursicon stimulation. Drosophila bursicon receptor LGR2 (rickets). bursicon-stimulated, 4 h. inhibition, % at 9.99 µM. hit rate 0.35% among 380,000. AID 720647, 2013;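 active means drop in luminescence signal, shown as inhibition above about 50% in the replicate tests, limit read from the data, passing the limit was not always enough; inconclusive means probably only some replicates passing the limit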;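 further: agonist challenge used bursicon conditioned medium at about half maximal strength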
TROY NFkB inh: inhibitors of TROY-driven NF-kB signaling, primary screen, Q293 LMP1-TROYcd cells, NF-kB luciferase, uHTS; hit rate 0.98% among 360,000; inhibition, % at 10 µM; Q293 LMP1-TROYcd NF-kB luciferase reporter, 4 h;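 active means compounds whose plate-normalised and pattern-corrected inhibition of the luciferase reporter signal at the single screening dose is 50% or more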
CaV13 ICDI inh: Disruptors of the CACNA1D IQ motif to Ca2+-dependent inactivation inhibitor domain association, primary screening, Förster resonance energy transfer in intact living …. HEK cells, CFP/YFP FRET ICDI-IQ, plate reader, 10 min; percent FRET-ratio fall versus neutral wells. inhibition, % at 12.3 µM. hit rate 0.098% among 340,000. AID 743397;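 active means mean replicate inhibition of at least 30% and at least 1% of replicates passing that level; inconclusive means only one of the two criteria is met; inactive means neither criterion is met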
A number is an active result; . = inactive; ? = inconclusive; / = not tested or not shown; + = active, no number; ! = repeats disagree. An excerpt weighted towards active compounds, which were near 2% of everything screened.

SMILES | Xi reactivation | TWEAK-Fn14 inh | LGR2 inh | TROY NFkB inh | CaV13 ICDI inh
CN1CCN(c2ccc(NC(=O)CSc3ccccc3)cc2F)CC1 | / | 52.5 | / | . | .
COc1cc(OC)cc(-c2cc3nc(C)c(CCC(=O)NCc4ccccc4)c(C)n3n2)c1 | . | 66 | . | . | .
C[n+]1c(-c2ccccc2)cc2c(=Cc3ccc([N+](=O)[O-])cc3)c3ccccc3n21 | . | . | . | . | .
Cc1ccccc1Nc1nc(Nc2ccccc2C)nc(SC2=NCCS2)n1 | / | 71.3 | . | . | .
O=C(Nc1ccn(Cc2ccccc2F)n1)c1ccc(COc2ccccc2Cl)cc1 | / | 62.2 | / | 53.2 | .
c1csc(CNc2ccc3c(c2)OCCO3)c1 | . | 63 | 51 | . | .
Cc1ccc(-c2ccc([C@H]3[C@H](CO)N4C(=O)CN(C(=O)c5ccncc5)C[C@@H]34)cc2)cc1 | . | / | . | / | /
Oc1[nH]c2ccccc2c1C=Nc1ccc2c(c1)OCCO2 | / | . | / | 81 | .
CCc1ccc2oc(-c3cc(N)ccc3Cl)nc2c1 | / | 83 | / | 57 | .
O=[N+]([O-])c1ccc(-c2nc3ccc([N+](=O)[O-])cc3[nH]2)cc1 | / | . | / | . | /
COc1ccc(-c2ccc3n(c2=O)C[C@H]2[C@H](CO)[C@@H](C(=O)NCC4CC4)[C@@H]3N2S(C)(=O)=O)cc1 | . | / | . | / | /
C[C@@H]1CN([C@@H](C)CO)C(=O)Cc2cc(NS(=O)(=O)c3ccccc3)ccc2O[C@H]1CN(C)S(=O)(=O)c1ccc(Cl)cc1 | . | / | . | / | /
Cc1ccc(S(=O)(=O)N(C)C[C@H]2Oc3c(NS(=O)(=O)c4c(C)noc4C)cccc3C(=O)N([C@H](C)CO)C[C@H]2C)cc1 | . | / | . | / | /
O=C(Nc1ccc2c(c1)OCCO2)c1ccc(Cl)cc1Cl | . | . | 51.9 | . | .
Cc1noc(C)c1NC(=O)Nc1ccc2c(c1)C(=O)N([C@@H](C)CO)C[C@@H](C)[C@@H](CN(C)C(=O)C1CCCCC1)OCCCC[C@H](C)O2 | . | / | . | / | /
CC(=O)c1cccc(NC(=O)Nc2ccc3c(c2)N(C)C(=O)CS3)c1 | / | 82 | . | 68 | /
C[C@H](CO)N1C[C@H](C)[C@@H](CN(C)C(=O)Cc2ccccc2)Oc2ncc(C#Cc3ccccc3F)cc2C1=O | . | / | . | / | /
CC[n+]1c(/C=C/C=C/N(C(C)=O)c2ccccc2)sc2cc(OC)ccc21 | 52 | / | / | / | .
COc1cccc2sc3cc(C#Cc4ccccn4)ccc3c(=O)c12 | . | . | . | . | .
C[C@H]1CN([C@@H](C)CO)C(=O)c2cc(NC(=O)Nc3cccc4ccccc34)ccc2O[C@H]1CN(C)Cc1ccc(C(=O)Nc2ccccc2N)cc1 | . | / | . | / | /
O=C1CN(S(=O)(=O)c2ccccc2)C[C@H]2[C@@H](c3ccc(Br)cc3)[C@H](CO)N12 | . | / | . | / | /
C[C@@H]1CCCCO[C@H](CN(C)S(=O)(=O)c2cn(C)cn2)[C@H](C)CN([C@H](C)CO)C(=O)c2cc(NS(=O)(=O)c3ccccc3)ccc2O1 | . | / | . | / | /
COc1ccccc1C(=O)NC(=S)Nc1ccccc1N1CCCC1 | . | 76 | . | 78 | .
Cc1ccc(CSc2nnc(SCC(=O)N/N=C/c3c[nH]c4ccccc34)s2)cc1 | . | . | . | . | .
NCC[C@@H]1CC[C@H](NC(=O)C2CCCC2)[C@H](CO)O1 | . | / | . | / | /
SMILES | Xi reactivation | TWEAK-Fn14 inh | LGR2 inh | TROY NFkB inh | CaV13 ICDI inh
COc1cccc(/C=N/Nc2nc3ccccc3[nH]2)c1O | . | . | . | . | .
O=C1/C(=C/c2ccccc2)CCc2ccc(Cl)nc21 | . | 72 | 70 | . | .
O=C(CNC(=O)c1ccc(Br)cc1)c1ccccc1 | . | . | / | . | .
CCc1nc2ccccc2c(C(=O)OCC(=O)Nc2ccc(S(=O)(=O)N3CCOCC3)cc2)c1C | / | . | / | . | .
C[C@@H]1CCCCO[C@H](CN(C)Cc2ccccc2)[C@H](C)CN([C@H](C)CO)C(=O)c2cc(NC(=O)Nc3ccc(C(F)(F)F)cc3)ccc2O1 | . | / | . | / | /
COc1cc([C@H]2[C@@H]3CCCC[C@]3(O)CCN2CC(=O)Nc2ccc(C)cc2)ccc1O | / | 66 | / | . | .
Cc1cc2c(=Cc3ccc(N(C)C)cc3)c3ccccc3n2[n+]1C | . | 67 | . | . | .
CC(Nc1c([N+](=O)[O-])c(=O)oc2ccccc12)C(Cl)c1ccccc1 (configuration not stated) | / | 50.2 | . | . | .
CC1=CC(=O)C=CC1=Nc1ccc(N(C)C)cc1 | . | 67 | . | . | .
CCCNC(=O)c1cn(CC)c2cc(N3CCN(C(=O)c4ccco4)CC3)c(F)cc2c1=O | . | . | . | . | .
Cc1ccc2sc(NC(=O)CSc3nc(C)cc(C)c3C#N)nc2c1 | / | . | / | . | .
CC(C)Cn1c(N)c(C(=O)NCC2CCCO2)c2nc3ccccc3nc21 (configuration not stated) | / | . | / | 51 | .
COc1ccc(OCC(=O)NC(=S)N2CCCc3ccccc32)cc1 | / | 55 | . | . | .
Cc1cc(/C=C2\Cc3ccccc3C2=O)c(C)n1-c1ccccc1 | . | 54 | . | . | .
COCCCn1nnnc1SCC(=O)Nc1nc2ccccc2s1 | . | . | . | 81 | .
COc1ccc(NC(=O)c2oc3ccc(S(=O)(=O)N4CCC5(CC4)OCCO5)cc3c2C)cc1 | / | 53 | . | . | .
Cc1ccc(O)c(N=Nc2ccc(S(=O)(=O)N3CCCC3)cc2)c1 | 60.7 | . | . | . | .
COc1ccc(C(=O)c2ccc(Cl)c([N+](=O)[O-])c2)cc1 | . | . | . | . | .
C[C@H](CO)N1C[C@H](C)[C@@H](CN(C)CC2CC2)Oc2c(NC(=O)CCCCCC(=O)Nc3ccccc3N)cccc2C1=O | . | / | . | / | /
O=C(Cc1c(Cl)cccc1Cl)Nc1cccc(S(=O)(=O)N2CCOCC2)c1 | . | . | . | . | .
O=C(Nc1ccc(-c2nc3ccccc3s2)cc1)C1=COCCO1 | . | 91 | 95 | 77 | .
CN(C)c1ccc(N/C=C/C(=O)c2ccccc2)cc1 | / | 95.3 | / | . | .
N#CC1=C(c2ccccc2)/C(=C/c2ccccc2)OC1=O | / | 83 | . | . | .
C[C@H](CO)N1C[C@H](C)[C@H](CN(C)C(=O)Nc2ccc(F)cc2)OCCCC[C@H](C)Oc2ccc(NC(=O)Nc3ccc(F)cc3)cc2C1=O | . | / | 53 | / | /
C[C@@H]1CN([C@@H](C)CO)C(=O)c2cccc(NC(=O)CCCCCC(=O)Nc3ccccc3N)c2O[C@@H]1CN(C)C(=O)Nc1cccc2ccccc12 | . | / | . | / | /
Cc1cccc(-n2ccnc2SCC(=O)Nc2ccc3c(c2)OCCO3)c1 | / | . | . | 51.2 | /
Oc1ccc(C[C@H]2CNC(=S)N2CC2CCCN2C[C@H](Cc2ccc(O)cc2)N2C[C@H](Cc3ccc(O)cc3)N(CC3CCCCCC3)C2=S)cc1 (some centres not stated) | . | 88.6 | . | . | .
C/C=C/c1cccc(-c2nc(C(=O)NCCN3CCCCC3)cc3c2[C@H](CCO)N([S@@](=O)C(C)(C)C)C3)c1 | . | / | / | / | /
